Data from ChEMBL document CHEMBL1152965, “Synthesis and in vitro antiplasmodial evaluation of 4-anilino-2-trichloromethylquinazolines” (Bioorg Med Chem, 2009).

Tests used:
Plasmodium falciparum = experiment: Antimalarial activity as reduced parasitaemia after 48 hrs against chloroquine, pyrimethamine and proguanil-resistant Plasmodium falciparum W2 infected in type A+ human erythrocytes by flow cytometry; type: functional, organism-based; settings: W2, 48 h
HepG2 = experiment: Cytotoxicity against human HepG2 cells after 72 hrs by MTT assay; type: cell-based; settings: HepG2, 72 h
Outline: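 HepG2 cells plated in RPMI with 10% FBS and grown 24 h, then exposed to a range of compound concentrations for 72 h at 37 °C, 6% CO₂. MTT (5 mg/mL stock) added for 2 h, formazan dissolved in DMSO and read at 570 nm against 630 nm. Viability expressed as percent of untreated control. CC50 taken from the dose-response curve.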

[1] = Selectivity index, ratio IC50 for human HepG2 cells to IC50 for chloroquine, pyrimethamine and proguanil-resistant Plasmodium falciparum W2; type: functional
Outline: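 SI = HepG2 IC50 / W2 IC50. MTT 2 h, formazan dissolved in DMSO, absorbance 570 nm (ref 630 nm). Viability as % of untreated control, IC50 from dose-response curve.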

[2] = Selectivity index, ratio of IC50 for human K562 cells to IC50 for chloroquine, pyrimethamine and proguanil-resistant Plasmodium falciparum W2; type: toxicity, cell-based; settings: K562 cells (cytotoxicity) versus Plasmodium falciparum W2, read-out: Ratio IC50
Outline: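 SI = K562 IC50 / W2 IC50. Live cells counted by flow cytometry after propidium iodide stain. IC50 by non-linear regression, mean of three independent experiments.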

K562 = experiment: Cytotoxicity against human K562 cells after 72 hrs by flow cytometry; type: cell-based; settings: K562, 72 h
Outline: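 Chemosensitive K562 subline, late log phase, in phenol-red-free RPMI with 10% serum. Compound range added in duplicate (DMSO <0.5%). After 72 h at 37 °C, 6% CO₂, cells stained with propidium iodide and live cells in a 100 µL sample counted by flow cytometry. IC50 from non-linear regression of dose-response curves, mean of three independent experiments.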

Leishmania donovani = experiment: Antileishmanial activity against Leishmania donovani HOM/IN/01/2001 promastigotes after 72 hrs by flow cytometry; type: functional, organism-based; settings: HOM/IN/01/2001, 72 h
Outline: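 GFP-transfected promastigotes, log phase, in M199 with 10% FCS and 500 µg/mL G418, seeded at 10⁵ parasites/mL. Compounds in DMSO (final <0.5% v/v) added in duplicate over a concentration range. Incubated 72 h at 27 °C.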

Toxoplasma gondii = experiment: Antitoxoplasmic activity against Toxoplasma gondii tachyzoites infected in HFF assessed as beta-galactosidase activity after 96 hrs by colorimetric microtiter assay; type: functional, organism-based
Outline: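 Tachyzoites of the PRU-β-Gal strain. 10⁴ HFF cells per well grown to confluence in phenol-red-free RPMI with 10% FCS. Monolayers infected with 2.10³ parasites per well for 3 h, then compounds in DMSO (final <0.5%) added in triplicate. Incubated 96 h at 37 °C, 6% CO₂. CPRG added at 500 µM final for a further 24 h. Read at 570/630 nm, blanked on uninfected wells. IC50 from three independent experiments.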

Row | Structure (SMILES) | IC50 (Plasmodium falciparum) | IC50 (HepG2) | Ratio IC50 [1] | selectivity ratio [2] | IC50 (K562) | IC50 (Leishmania donovani) | IC50 (Toxoplasma gondii)
1 | COc1cccc(Nc2nc(C(Cl)(Cl)Cl)nc3ccccc23)c1 | 4 µM | 0.5 µM | 0.1 | 2.3 | 9 µM | – | –
2 | Clc1cccc(Nc2nc(C(Cl)(Cl)Cl)nc3ccccc23)c1Cl | 14 µM | > 100 µM | 7.1 | > 4.3 | > 60 µM | – | –
3 | Clc1ccccc1Nc1nc(C(Cl)(Cl)Cl)nc2ccccc12 | 4.6 µM | 25 µM | 5.5 | > 10.9 | > 50 µM | – | –
4 | Clc1ccc(Cl)c(Nc2nc(C(Cl)(Cl)Cl)nc3ccccc23)c1 | 1.7 µM | 30 µM | 17.6 | > 4.7 | > 8 µM | – | –
5 | FC(F)(F)c1ccccc1Nc1nc(C(Cl)(Cl)Cl)nc2ccccc12 | 7.4 µM | 10 µM | 1.4 | 4.1 | 30 µM | – | –
6 | Clc1ccc(Nc2nc(C(Cl)(Cl)Cl)nc3ccccc23)cc1Cl | 5 µM | 8 µM | 1.6 | 1.8 | 9 µM | – | –
7 | COc1ccccc1Nc1nc(C(Cl)(Cl)Cl)nc2ccccc12 | 6 µM | 60 µM | 10 | 10 | 60 µM | – | –
8 | CN1CCN(c2nc(C(Cl)(Cl)Cl)nc3ccccc23)CC1 | 5.6 µM | 75 µM | 13.4 | 11.6 | 65 µM | – | –
9 | ClC(Cl)(Cl)c1nc(Nc2ccccc2)c2ccccc2n1 | 11 µM | > 50 µM | >4.5 | > 4.5 | > 50 µM | – | –
10 | ClC(Cl)(Cl)c1nc(NCc2ccccc2)c2ccccc2n1 | 6.9 µM | 13 µM | 1.9 | > 7.2 | > 50 µM | – | –
11 | ClC(Cl)(Cl)c1nc(Nc2ccccc2Br)c2ccccc2n1 | 3 µM | > 50 µM | >16.7 | > 10 | > 30 µM | – | –
12 | Cc1ccccc1Nc1nc(C(Cl)(Cl)Cl)nc2ccccc12 | 7 µM | 24 µM | 3.4 | 1.6 | 11 µM | – | –
13 | Fc1ccc(Nc2nc(C(Cl)(Cl)Cl)nc3ccccc23)cc1 | 5.4 µM | > 50 µM | >9.3 | > 23.1 | > 125 µM | – | –
14 | O=[N+]([O-])c1cccc(Nc2nc(C(Cl)(Cl)Cl)nc3ccccc23)c1 | 3 µM | 10 µM | 3.3 | 1.7 | 5 µM | – | –
15 | COc1ccc(Nc2nc(C(Cl)(Cl)Cl)nc3ccccc23)cc1 | 6 µM | 7 µM | 1.2 | 1.3 | 8 µM | – | –
16 | Clc1cc(Cl)cc(Nc2nc(C(Cl)(Cl)Cl)nc3ccccc23)c1 | 4 µM | 10 µM | 2.5 | 2.2 | 9 µM | – | –
17 | ClC(Cl)(Cl)c1nc(N2CCCC2)c2ccccc2n1 | 41.5 µM | > 250 µM | >6 | > 3 | > 125 µM | – | –
18 | Cc1nc(Nc2cccc(Cl)c2)c2ccccc2n1 | 55 µM | 40 µM | 0.7 | 0.5 | 27 µM | – | –
19 | Fc1cccc(Nc2nc(C(Cl)(Cl)Cl)nc3ccccc23)c1 | 4 µM | 16 µM | 1 | 3.8 | 15 µM | – | –
20 | CCCCNc1nc(C(Cl)(Cl)Cl)nc2ccccc12 | 14.3 µM | 16 µM | 1.1 | > 3.5 | > 50 µM | – | –

Row | Structure (SMILES) | IC50 (Plasmodium falciparum) | IC50 (HepG2) | Ratio IC50 [1] | selectivity ratio [2] | IC50 (K562) | IC50 (Leishmania donovani) | IC50 (Toxoplasma gondii)
21 | Clc1ccc(Nc2nc(C(Cl)(Cl)Cl)nc3ccccc23)cc1 | 3 µM | 9 µM | 3 | 4.7 | 14 µM | – | –
22 | ClC(Cl)(Cl)c1nc(Nc2ccc(Br)cc2)c2ccccc2n1 | 1.5 µM | 10 µM | 5.7 | 10 | 15 µM | – | –
23 | Cc1cccc(Nc2nc(C(Cl)(Cl)Cl)nc3ccccc23)c1 | 2.3 µM | 12 µM | 5.2 | 3.9 | 9 µM | – | –
24 | ClC(Cl)(Cl)c1nc(N2CCOCC2)c2ccccc2n1 | 14.9 µM | 63 µM | >2 | > 8.4 | > 125 µM | – | –
25 | O=[N+]([O-])c1ccc(Nc2nc(C(Cl)(Cl)Cl)nc3ccccc23)cc1 | 2.8 µM | 6 µM | 2.1 | 1.8 | 5 µM | – | –
26 | Clc1cccc(Cl)c1Nc1nc(C(Cl)(Cl)Cl)nc2ccccc12 | 21.9 µM | 23 µM | 1.1 | 0.5 | 10 µM | – | –
27 | Fc1ccccc1Nc1nc(C(Cl)(Cl)Cl)nc2ccccc12 | 9 µM | 10 µM | 1.1 | 3.3 | 30 µM | – | –
28 | ClC(Cl)(Cl)c1nc(NC2CCCCCC2)c2ccccc2n1 | 5.1 µM | 19 µM | 3.7 | > 9.8 | > 50 µM | – | –
29 | ClC(Cl)(Cl)c1nc(Nc2cccc3ccccc23)c2ccccc2n1 | 6 µM | 15 µM | 2.5 | 0.8 | 5 µM | – | –
30 | FC(F)(F)Oc1ccc(Nc2nc(C(Cl)(Cl)Cl)nc3ccccc23)cc1 | 2.9 µM | 6 µM | 2.1 | 2.1 | 6 µM | – | –
31 | O=[N+]([O-])c1ccccc1Nc1nc(C(Cl)(Cl)Cl)nc2ccccc12 | 3 µM | > 100 µM | >33.3 | > 20 | > 60 µM | – | –
32 | FC(F)(F)c1cc(Nc2nc(C(Cl)(Cl)Cl)nc3ccccc23)cc(C(F)(F)F)c1 | 3 µM | 3 µM | 1 | 3.3 | 10 µM | – | –
33 | Cc1nc(Nc2cccc(C(F)(F)F)c2)c2ccccc2n1 | 42.5 µM | 20 µM | 0.5 | 0.2 | 10 µM | – | –
34 | Cc1ccc(Nc2nc(C(Cl)(Cl)Cl)nc3ccccc23)cc1 | 2.4 µM | 8 µM | 3.3 | 2.5 | 6 µM | – | –
35 | FC(F)(F)c1ccc(Nc2nc(C(Cl)(Cl)Cl)nc3ccccc23)cc1 | 1.6 µM | 6 µM | 3.8 | 2.5 | 4 µM | – | –
36 | C[C@@H]1[C@H](O)[C@@H](C)/C=C/C=C/C=C/C=C/C=C/C=C/C=C/[C@H](O[C@@H]2O[C@H](C)[C@@H](O)[C@H](N)[C@@H]2O)C[C@@H]2O[C@](O)(C[C@@H](O)C[C@@H](O)[C@H](O)CC[C@@H](O)C[C@@H](O)CC(=O)O[C@H]1C)C[C@H](O)[C@H]2C(=O)O [AMPHOTERICIN B] | – | 10 µM | – | – | 17 µM | 0.08 µM | –
37 | CCN(CC)CCCC(C)Nc1ccnc2cc(Cl)ccc12 (centres undefined) [CHLOROQUINE] | – | – | – | – | 32 µM | – | –
38 | COc1cccc2c1C(=O)c1c(O)c3c(c(O)c1C2=O)C[C@@](O)(C(=O)CO)C[C@@H]3O[C@H]1C[C@H](N)[C@H](O)[C@H](C)O1 [DOXORUBICIN] | – | 0.2 µM | – | – | 0.06 µM | – | –
39 | C[C@H]1c2cccc(O)c2C(=O)C2=C(O)[C@]3(O)C(=O)C(C(N)=O)=C(O)[C@@H](N(C)C)[C@@H]3[C@@H](O)[C@@H]21.O [DOXYCYCLINE] | 6.5 µM | 20 µM | 3.1 | 2.3 | 15 µM | – | –
40 | CCc1nc(N)nc(N)c1-c1ccc(Cl)cc1 [PYRIMETHAMINE] | – | 30 µM | – | – | 5 µM | – | 2 µM
